According to ChEMBL document CHEMBL3792346, “Thiazolino 2-Pyridone Amide Inhibitors of Chlamydia trachomatis Infectivity” (J Med Chem, 2016):

Tests used:
Chlamydia trachomatis = test: Antimicrobial activity against Chlamydia trachomatis serovar LGV-L2 infected in human HeLa cells assessed as concentration require to reduce relative inclusion forming units by 95% after 48 hrs; assay type: functional
Method in brief: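 HeLa cells infected with LGV-L2 at MOI 0.1-0.5; compounds added at 1 hpi, tested at 2.5 µM then 5 or 10 µM or 1, 0.5, 0.25, 0.1 µM; after ~48 h, osmotic lysis, SPG restored, 10-fold dilutions reinfect fresh HeLa; IFUs counted by automated imaging versus DMSO; Reinfect95 = lowest concentration consistently giving 95% IFU reduction; ≥2 experiments in triplicate.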

[1] = Cytotoxicity against human HeLa cells assessed as cell viability at 10 uM after 48 hrs by resazurin assay relative to control; assay type: cell-based; details: read-out: Activity
Method in brief: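 Uninfected HeLa seeded in RPMI, next day switched to colorless DMEM with 10% FBS, 2 mM glutamine; compounds added in triplicate, 48 h at 37 °C; resazurin added, 3 h at 37 °C dark; fluorescence ex 535/em 595 nm; cell-free wells with compound check direct resazurin reduction; mean of three experiments in triplicate, SD over nine replicates.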

## COc1cccc(NC(=O)C2CSc3c(C4CC4)c(Cc4cccc5ccccc45)cc(=O)n32)c1 (centres undefined)
Chlamydia trachomatis
  Activity: 2.5 µM
[1]
  viability at 48 h, 10 µM: 98%

## NC(=O)c1ccc(NC(=O)C2CSc3c(C4CC4)c(Cc4cccc5ccccc45)c(N)c(=O)n32)cc1 (centres undefined)
Chlamydia trachomatis
  Activity: >10 µM
[1]
  viability at 48 h, 10 µM: 103%

## CN1CCN(C(=O)C2CSc3c(C4CC4)c(Cc4cccc5ccccc45)cc(=O)n32)CC1 (centres undefined)
Chlamydia trachomatis
  Activity: >10 µM
[1]
  viability at 48 h, 10 µM: 96%

## Cc1cccc(Cc2cc(=O)n3c(c2C2CC2)SCC3C(=O)Nc2ccccc2)c1 (centres undefined)
Chlamydia trachomatis
  Activity: 2.5 µM
[1]
  viability at 48 h, 10 µM: 87%

## O=C(Nc1ccncn1)C1CSc2c(C3CC3)c(Cc3cccc4ccccc34)cc(=O)n21 (centres undefined)
Chlamydia trachomatis
  Activity: 2.5 µM
[1]
  viability at 48 h, 10 µM: 92%

## O=C(Nc1ccccc1)C1CSc2c(C3CC3)c(Cc3cccc4ccccc34)cc(=O)n21 (racemic)
Chlamydia trachomatis
  Activity: 2.5 µM
[1]
  viability at 48 h, 10 µM: 100%

## O=C(Nc1ccncc1)C1CSc2c(C3CC3)c(Cc3cccc4ccccc34)cc(=O)n21 (centres undefined)
Chlamydia trachomatis
  Activity: 5 µM
[1]
  viability at 48 h, 10 µM: 69%

## O=C(Nc1ccccc1)[C@@H]1CSc2c(C3CC3)c(Cc3cccc4ccccc34)cc(=O)n21
Chlamydia trachomatis
  Activity: 2.5 µM
[1]
  viability at 48 h, 10 µM: 100%

## O=C(Nc1ccccn1)C1CSc2c(C3CC3)c(Cc3cccc4ccccc34)cc(=O)n21 (centres undefined)
Chlamydia trachomatis
  Activity: 10 µM
[1]
  viability at 48 h, 10 µM: 90%

## O=C(Nc1ccccc1)[C@H]1CSc2c(C3CC3)c(Cc3cccc4ccccc34)cc(=O)n21
Chlamydia trachomatis
  Activity: 2.5 µM
[1]
  viability at 48 h, 10 µM: 100%

## O=C(Nc1ccccc1)C1CSc2c(C3CC3)c(Cc3ccccc3)cc(=O)n21 (centres undefined)
Chlamydia trachomatis
  Activity: 2.5 µM
[1]
  viability at 48 h, 10 µM: 96%

## CCc1cccc(NC(=O)C2CSc3c(C4CC4)c(Cc4cccc5ccccc45)cc(=O)n32)c1 (centres undefined)
Chlamydia trachomatis
  Activity: 2.5 µM
[1]
  viability at 48 h, 10 µM: 100%

## O=C(Nc1ccccc1)C1CSc2c(C3CC3)c(Cc3cccc4ncccc34)cc(=O)n21 (centres undefined)
Chlamydia trachomatis
  Activity: 10 µM
[1]
  viability at 48 h, 10 µM: 91%

## O=C(Nc1cccc(F)c1)C1CSc2c(C3CC3)c(Cc3cccc4ccccc34)cc(=O)n21 (centres undefined)
Chlamydia trachomatis
  Activity: 2.5 µM
[1]
  viability at 48 h, 10 µM: 96%

## O=C(NCc1ccccc1)C1CSc2c(C3CC3)c(Cc3cccc4ccccc34)cc(=O)n21 (centres undefined)
Chlamydia trachomatis
  Activity: 2.5 µM
[1]
  viability at 48 h, 10 µM: 93%

## CNC(=O)c1cccc(NC(=O)C2CSc3c(C4CC4)c(Cc4cccc5ccccc45)cc(=O)n32)c1 (centres undefined)
Chlamydia trachomatis
  Activity: 10 µM
[1]
  viability at 48 h, 10 µM: 93%

## O=C(Nc1nccs1)C1CSc2c(C3CC3)c(Cc3cccc4ccccc34)cc(=O)n21 (centres undefined)
Chlamydia trachomatis
  Activity: 5 µM
[1]
  viability at 48 h, 10 µM: 96%

## CN(C(=O)C1CSc2c(C3CC3)c(Cc3cccc4ccccc34)cc(=O)n21)c1ccccc1 (centres undefined)
Chlamydia trachomatis
  Activity: 5 µM
[1]
  viability at 48 h, 10 µM: 96%

## COc1ccc(Cc2cc(=O)n3c(c2C2CC2)SCC3C(=O)Nc2ccccc2)cc1 (centres undefined)
Chlamydia trachomatis
  Activity: 2.5 µM
[1]
  viability at 48 h, 10 µM: 103%

## O=C(Nc1cccc(C(F)(F)F)c1)C1CSc2c(C3CC3)c(Cc3cccc4ccccc34)cc(=O)n21 (centres undefined)
Chlamydia trachomatis
  Activity: 2.5 µM
[1]
  viability at 48 h, 10 µM: 95%

## Cc1cc(=O)n2c(c1C1CC1)SCC2C(=O)Nc1ccccc1 (centres undefined)
Chlamydia trachomatis
  Activity: 10 µM
[1]
  viability at 48 h, 10 µM: 99%

## Cc1ccc(Cc2cc(=O)n3c(c2C2CC2)SCC3C(=O)Nc2ccccc2)cc1C (centres undefined)
Chlamydia trachomatis
  Activity: 2.5 µM
[1]
  viability at 48 h, 10 µM: 91%

## O=C(Nc1ccccc1)C1CSc2c(C3CC3)c(Cc3cccc(Cl)c3Cl)cc(=O)n21 (centres undefined)
Chlamydia trachomatis
  Activity: 2.5 µM
[1]
  viability at 48 h, 10 µM: 85%

## CON(C)C(=O)C1CSc2c(C3CC3)c(Cc3cccc4ccccc34)cc(=O)n21 (centres undefined)
Chlamydia trachomatis
  Activity: >10 µM
[1]
  viability at 48 h, 10 µM: 88%

## O=C(Nc1ccccc1)C1CSc2c(C3CC3)c(Cc3ccc(Cl)cc3)cc(=O)n21 (centres undefined)
Chlamydia trachomatis
  Activity: 2.5 µM
[1]
  viability at 48 h, 10 µM: 94%

## NC(=O)c1ccc(NC(=O)C2CSc3c(C4CC4)c(Cc4cccc5ccccc45)cc(=O)n32)cc1 (centres undefined)
Chlamydia trachomatis
  Activity: 2.5 µM
[1]
  viability at 48 h, 10 µM: 98%

## O=C(Nc1cccc(Cl)c1)C1CSc2c(C3CC3)c(Cc3cccc4ccccc34)cc(=O)n21 (centres undefined)
Chlamydia trachomatis
  Activity: 2.5 µM
[1]
  viability at 48 h, 10 µM: 100%
